Three compounds from ChEMBL document CHEMBL2062406, “Fluorocyclopentenyl-cytosine with broad spectrum and potent antitumor activity” (J Med Chem, 2012) can be followed below.

Series [1] has as its system HCT-116. Briefly: Antitumor activity against human HCT116 cells by SRB method. It is filed as functional, cell-based. A general note: The SRB assay estimates cell density from bound dye.
In series [2] the test system is PC-3. Put plainly: Antitumor activity against human PC3 cells by SRB method. It is filed as functional, cell-based.
Series [3] relates to MCF7. Briefly: Antitumor activity against human MCF7 cells by SRB method. It is filed as functional, cell-based.
In series [4] the test system is U-251. Briefly: Antitumor activity against human U251 cells by SRB method. It is filed as functional, cell-based.
In series [5] the test system is K562. Briefly: Antitumor activity against human K562 cells by SRB method. It is filed as functional, cell-based.
Series [6] relates to MKN-45. Put plainly: Antitumor activity against human MKN45 cells by SRB method. It is filed as functional, cell-based.
Series [7] concerns HT-29. Briefly: Antitumor activity against human HT-29 cells by SRB method. It is filed as functional, cell-based.
Series [8] has as its system PANC-1. Put plainly: Antitumor activity against human PANC1 cells by SRB method. It is filed as functional, cell-based.
The subject of series [9] is UMRC2. Briefly: (§1) Antitumor activity against human UMRC2 cells by SRB method. It is filed as functional, cell-based.
In series [10] the test system is HepG2. Put plainly: Antitumor activity against human HepG2 cells by SRB method. It is filed as functional, cell-based.
Series [11] relates to MDA-MB-231. Put plainly: Antitumor activity against human MDA-MB-231 cells by SRB method. It is filed as functional, cell-based.
Series [12] deals with LNCaP. Put plainly: Antitumor activity against human LNCAP cells by SRB method. It is filed as functional, cell-based.
For series [13], the system named is HeLa. Briefly: Antitumor activity against human HeLa cells by SRB method. It is filed as functional, cell-based.
For series [14], the system named is NCI-H226. Briefly: Antitumor activity against human NCI-H226 cells by SRB method. It is filed as functional, cell-based.
Series [15] relates to SK-MEL-28. Put plainly: Antitumor activity against human SK-MEL-28 cells by SRB method. It is filed as functional, cell-based.
For series [16], the system named is OVCAR-3. Put plainly: Antitumor activity against human OVCAR3 cells by SRB method. It is filed as functional, cell-based.
Series [17] has as its system A549. Briefly: Antitumor activity against human A549 cells by SRB method. It is filed as functional, cell-based.
Series [18] relates to A549. Briefly: Antitumor activity against human A549 cells xenografted in ip dosed nu/nu mouse assessed as inhibition of tumor weight administered three times a week for 3 weeks. It is filed as functional, organism-based. The gist of the method:
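Male nu/nu mice carried subcutaneous right-flank A549 xenografts (3 × 10⁶ cells). Treatment started at about 100 mm³ with 3 or 10 mg/kg intraperitoneally, three times weekly for three weeks. Tumors were excised and weighed on day 38. Comparison was with the vehicle control group, with significance at p < 0.05 or p < 0.01.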

Series [19] concerns A549. Briefly: Antitumor activity against human A549 cells xenografted in nu/nu mouse assessed as inhibition of tumor volume at 3 mg/kg, ip administered three times a week for 3 weeks. It is filed as functional. Conditions: 504 h, route intraperitoneal. The gist of the method: (§2)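 Male nu/nu mice received 3 × 10⁶ A549 cells subcutaneously in the right flank. Dosing began at about 100 mm³ tumor volume: 3 or 10 mg/kg intraperitoneally, three times a week for three weeks. Tumor volume was measured by caliper every 2−3 days. Percent inhibition of tumor volume was calculated against a vehicle-treated control group.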

Series [20] deals with K562. Briefly: Antitumor activity against human K562 cells at 1 uM by SRB method. It is filed as functional, cell-based.
Series [21] has as its system UMRC2. Briefly: Antitumor activity against human UMRC2 cells at 1 uM by SRB method. It is filed as functional, cell-based.
For series [22], the system named is OVCAR-3. Put plainly: Antitumor activity against human OVCAR3 cells at 1 uM by SRB method. It is filed as functional, cell-based.
Series [23] relates to LNCaP. Briefly: Antitumor activity against human LNCAP cells at 1 uM by SRB method. It is filed as functional, cell-based.
In series [24] the test system is HT-29. Put plainly: Antitumor activity against human HT-29 cells at 1 uM by SRB method. It is filed as functional, cell-based.
Series [25] has as its system PANC-1. Put plainly: Antitumor activity against human PANC1 cells at 1 uM by SRB method. It is filed as functional, cell-based.
Series [26] has as its system A549. Briefly: Antitumor activity against human A549 cells at 1 uM by SRB method. It is filed as functional, cell-based.
For series [27], the system named is U-251. Put plainly: Antitumor activity against human U251 cells at 1 uM by SRB method. It is filed as functional, cell-based.
The subject of series [28] is MDA-MB-231. Put plainly: Antitumor activity against human MDA-MB-231 cells at 1 uM by SRB method. It is filed as functional, cell-based.
In series [29] the test system is SK-MEL-28. Put plainly: Antitumor activity against human SK-MEL-28 cells at 1 uM by SRB method. It is filed as functional, cell-based.
Series [30] relates to HepG2. Put plainly: Antitumor activity against human HepG2 cells at 1 uM by SRB method. It is filed as functional, cell-based.
In series [31] the test system is A549. Put plainly: Antitumor activity against human A549 cells xenografted in ip dosed nu/nu mouse assessed as inhibition of tumor volume administered three times a week for 3 weeks. It is filed as functional, organism-based. The gist of the method: as §2
A general note: Xenograft models place foreign cells or tissue in a host animal.

Series [32] relates to NCI-H226. Put plainly: Antitumor activity against human NCI-H226 cells at 1 uM by SRB method. It is filed as functional, cell-based.
A short description of series [33]: as §1. It is filed as functional, cell-based.
Series [34] concerns A549. Briefly: Antitumor activity against human A549 cells xenografted in nu/nu mouse assessed as inhibition of tumor volume at 10 mg/kg, ip administered three times a week for 3 weeks. Particulars: 504 h, route intraperitoneal. It is filed as functional. The gist of the method: as §2
In series [35] the test system is A549. Put plainly: Antitumor activity against human A549 cells xenografted in ip dosed nu/nu mouse assessed as tumor growth inhibition administered three times a week for 3 weeks. It is filed as functional, organism-based. In a few lines: as §2
Series [36] relates to MDA-MB-231. Briefly: Inhibition of DNMT-1 protein human expression in MDA-MB-231 cells after 24 hrs by Western blot analysis. It is filed as functional, cell-based. The gist of the method: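 MDA-MB-231 cells were exposed to 0, 1, 1.5, 2 or 5 μM for 24 h. DNMT-1 protein was detected by Western blot, with actin as the loading control. Blots are representative of two independent cell cultures.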
In general terms: In western blotting, separated proteins are transferred to a membrane and probed.

For series [37], the system named is MCF7. Put plainly: Antitumor activity against human MCF7 cells at 1 uM by SRB method. It is filed as functional, cell-based.
In the next series the test system is Mus musculus. Put plainly: Toxicity in nu/nu mouse xenografted with human A549 cells assessed as change in body weight 3 to 10 mg/kg, ip administered three times a week for 3 weeks. It is filed as organism-based. Also on record: dose 3-10 mg/kg, route intraperitoneal. Conditions: in vivo, 504 h. In a few lines: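 Mouse body weight was monitored throughout in male nu/nu mice bearing subcutaneous A549 flank xenografts (3 × 10⁶ cells). These mice received 3 or 10 mg/kg intraperitoneally three times a week for three weeks, starting when tumors reached about 100 mm³, and were compared with vehicle controls.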

The test system of series [38] is MKN-45. Put plainly: Antitumor activity against human MKN45 cells at 1 uM by SRB method. It is filed as functional, cell-based.
Series [39] relates to PC-3. Briefly: Antitumor activity against human PC3 cells at 1 uM by SRB method. It is filed as functional, cell-based.
The test system of series [40] is HeLa. Briefly: Antitumor activity against human HeLa cells at 1 uM by SRB method. It is filed as functional, cell-based.
Series [41] has as its system HCT-116. Briefly: Antitumor activity against human HCT116 cells at 1 uM by SRB method. It is filed as functional, cell-based.

Structures are written as SMILES. Activity calls are given as the source filed them. The rule behind the calls is not given here.

For `Nc1ccn([C@H]2C[C@H](O)C(CO)=C2F)c(=O)n1`, the result with HCT-116 [1], in the series on PC-3 [2], with MCF7 [3], in the series on U-251 [4], in the series with K562 [5] and in the series on MKN-45 [6] was inactive. Further, the result in the series with HT-29 [7], with PANC-1 [8], in the series with UMRC2 [9], in the series on HepG2 [10], in the series on MDA-MB-231 [11] and in the series with LNCaP [12] was inactive. In addition, the result with HeLa [13], in the series on NCI-H226 [14], with SK-MEL-28 [15], with OVCAR-3 [16] and with A549 [17] was inactive.
A word on the IC50: it is the midpoint of a concentration-inhibition curve. For orientation: inhibition in vivo means the share of the control response that was lost under treatment. As to `Nc1ccn([C@@H]2C(F)=C(CO)[C@@H](O)[C@H]2O)c(=O)n1` [RODUCITABINE], the IC50 in the series with HCT-116 [1] worked out at 190 nM; in the series on PC-3 [2], 630 nM; in the series on MCF7 [3] it was 340 nM; with U-251 [4], 830 nM; in the series on K562 [5], 820 nM; with MKN-45 [6] it was 340 nM. The IC50 with HT-29 [7] came to 280 nM; in series [33], 830 nM; in the series on HepG2 [10], 790 nM; in the series with MDA-MB-231 [11], 180 nM; in the series on LNCaP [12], 2670 nM; in the series on HeLa [13], 1350 nM. For the same compound, the IC50 with NCI-H226 [14] came out at 250 nM; in the series with SK-MEL-28 [15], 1380 nM; in the series on OVCAR-3 [16], 800 nM; with A549 [17] it was 500 nM. The inhibition result in the series on A549 [18], with A549 [31], in the series on A549 [35] and in the series on MDA-MB-231 [36] was “Dose-dependent effect” each time. Also, the inhibition in vivo at 3 mg/kg in the series on A549 [19] was 31.8%. Moreover, the result in the series on K562 [20], with UMRC2 [21], in the series with OVCAR-3 [22], with LNCaP [23], in the series on HT-29 [24] and in the series on PANC-1 [25] was Active. Besides, the result in the series with A549 [26], in the series with U-251 [27], with MDA-MB-231 [28], with SK-MEL-28 [29], with HepG2 [30] and in the series with NCI-H226 [32] was Active. In addition, the outcome in the series with MCF7 [37], with MKN-45 [38], in the series with PC-3 [39], in the series on HeLa [40] and in the series with HCT-116 [41] was Active. Moreover, in the series on A549 [34], the inhibition in vivo at 10 mg/kg is 58.1%. The Activity result with Mus musculus was “Non-toxic”.
For the compound `Nc1ccn([C@@H]2O[C@H](CO)[C@@H](O)C2(F)F)c(=O)n1` [GEMCITABINE], the inhibition in vivo at 10 mg/kg in the series with A549 [34] was 76.7%.
